UCH37 DUB inh: inhibitors of human UCH37 deubiquitinase, primary screen, biochemical, Ub-AMC cleavage, fluorescence; Ubiquitin carboxyl-terminal hydrolase isozyme L5 (Homo sapiens), Q9Y5K5; inhibition, % (concentration not given with the values); hit rate 0.33% among 330,000; purified proteasome/UCH37;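 active means mean inhibition over replicate wells above about 20%, limit read from the data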
Target sequence (Q9Y5K5 whole entry, looked up): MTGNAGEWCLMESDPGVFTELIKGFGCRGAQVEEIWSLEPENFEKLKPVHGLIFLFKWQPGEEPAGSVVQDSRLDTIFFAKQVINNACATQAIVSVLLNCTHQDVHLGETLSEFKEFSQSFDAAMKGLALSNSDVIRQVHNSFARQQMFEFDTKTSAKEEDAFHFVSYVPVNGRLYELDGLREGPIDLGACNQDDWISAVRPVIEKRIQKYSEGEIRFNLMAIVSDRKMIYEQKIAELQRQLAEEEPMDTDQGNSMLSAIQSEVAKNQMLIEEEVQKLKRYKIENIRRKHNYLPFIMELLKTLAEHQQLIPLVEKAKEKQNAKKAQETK
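Reagent: Ub-AMC substrate; assay system: Proteasome-associated human UCH37 deubiquitinase; controls: no-proteasome and no-compound wells; read-out: % inhibition of Ub-AMC cleavage fluorescence; timing: 30 min preincubation with enzyme, 25 min cleavage at room temperature; signal: AMC fluorescence from Ub-AMC cleavage, excitation 355 nm, emission 460 nm; buffer or medium: Tris-HCl pH 7.4 plus ovalbumin, ATP-MgCl2, DTT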
Cardio protect: cardioprotection against H2O2-induced cell death, primary screen, uHTS, H9c2 cells, ATPLite luminescence; H9c2 cardiomyocytes, H2O2 injury protection, 2 h; hit rate 0.63% among 360,000; protection from H2O2 cell death, % at 20 µM;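 active means compounds giving at least 50% protection of heart cells from peroxide-induced death in the single-dose screen, raw or plate-pattern-corrected value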
aDG glyco up: activators of alpha-DG glycosylation, primary screen, uHTS, Pro5-aDG cells, AlphaScreen; activation, % at 10 µM; hit rate 0.22% among 360,000; alpha-DG glycosylation AlphaScreen (IIH6); 0% Pro5, 100% B10-LARGE cell signal;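 active means activation of at least 8% versus controls, or a plate z-score of at least 8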;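 further: Pro5 are CHO cells carrying HIG-tagged alpha-DG that lacks glycosylation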
HKDC1 inhibitor: HKDC1 hexokinase inhibitors, primary screen, biochemical, fluorescence, uHTS; hit rate 0.16% among 340,000; inhibition, % at 20 µM; Q2TB90; AID 493160, 2011; recombinant HKDC1, G6PDH/diaphorase resazurin coupled fluorescence;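 active means inhibition above about 35% when tested at 20 µM, limit read from the data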
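Incubation: 90 min at room temperature in dark / Material: recombinant HKDC1 (HK5) hexokinase enzyme, produced in-house / Quantity: enzyme 5 µg/mL final / Compound: one dose of 20 µM, 1% DMSO / Reagent: glucose and ATP substrates / Buffer or medium: Tris pH 8.0 buffer with MgCl2, Tween-20, BSA, BME / Technique: resorufin fluorescence at 613 nm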
Beta2AR agonist: beta2AR agonists driving receptor internalization, primary screen, cell-based, FAP fluorogen, flow cytometry; Beta-2 adrenergic receptor (Homo sapiens), P07550; hit rate 0.43% among 340,000; response, % (no concentration beside the values); Am2.2-beta2AR cells;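 active means response above a set limit, near 3 SD of response in nonfluorescent compounds, cut at about 42% in these data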
PfG6PD inh: PfG6PD enzyme inhibitors, primary screen, biochemical, fluorescence intensity, uHTS; glucose-6-phosphate dehydrogenase-6-phosphogluconolactonase (Plasmodium falciparum 3D7); PfGluPho enzyme, NADPH resazurin-diaphorase fluorescence; inhibition, % at 20 µM; hit rate 0.78% among 350,000; AID 504690, 2011;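 active means inhibition reaching at least a set limit at 20 µM in the primary screen, cut at about 59% in these data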
PfG6PD confirm: PfG6PD inhibitors, hit retest, confirmation, biochemical, fluorescence intensity, single concentration; shares compounds with PfG6PD inh; recombinant PfGluPho, NADPH-diaphorase-resazurin fluorescence; inhibition, % at 20 µM; hit rate 34% among 2,400; AID 504753, 2011;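 active means inhibition of at least 50% at 20 µM in any single replicate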
Diaph ctr 10uM: diaphorase inhibitors and chemical oxidizers, confirmation, counter-screen for P. falciparum G6PD inhibitor project, biochemical, fluorescence intensity, 10 µM NADPH; shares compounds with PfG6PD inh; diaphorase-coupled resazurin reduction, NADPH 10 uM; inhibition, % at 20 µM; hit rate 39% among 820; AID 504862, 2011;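 active means average inhibition reaching 50% or more with the compound at 20 µM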;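 further: resorufin red fluorescence formed as diaphorase reduces resazurin using NADPH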
Diaphorase 30uM: diaphorase inhibitors and chemical oxidizers, confirmation, counter-screen for P. falciparum G6PD inhibitor project, biochemical, fluorescence intensity, 30 µM NADPH. Diaphorase/resazurin coupled assay, resorufin fluorescence. AID 504863, 2011. shares compounds with PfG6PD inh. inhibition, % at 20 µM. hit rate 29% among 820;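 active means inhibition averaging 50% or more, tested at 20 µM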
Hits are given with their value; n = inactive; x = no result shown. A selection: hits, their analogues and other compounds. The true share with any hit is near 2.1%.

SMILES	UCH37 DUB inh	Cardio protect	aDG glyco up	HKDC1 inhibitor	Beta2AR agonist	PfG6PD inh	PfG6PD confirm	others
CCN(CC)CCn1c2ccccc2c2nc3ccccc3nc21	n	n	n	n	n	n	x
CC(=O)Nc1ccc(C(=O)N/N=C/c2cc(Br)cc(Br)c2O)cc1	x	n	n	n	n	n	x
Cc1nc2ccc(Cl)cc2nc(C)/c1=N\O	x	n	n	n	n	59.5	n
O=C(CCN1CCN(C(c2ccccc2)c2ccccc2)CC1)NN=Cc1ccc(O)cc1O	n	x	x	x	x	x	x
CCOc1ccc(C=NNc2ccc(S(=O)(=O)Nc3ccccc3C(=O)O)cc2[N+](=O)[O-])cc1	n	n	n	n	n	n	x
COc1ccc(Nc2nc(C)c(-c3ccccc3)s2)cc1	n	n	n	n	n	75.7	n
Cc1cc(C(=O)NN=Cc2cc(C(C)(C)C)c(O)c(C(C)(C)C)c2)n[nH]1	n	x	x	x	x	x	x
Br/C(C=NN1CCN(Cc2ccccc2)CC1)=C/c1ccccc1	n	x	x	x	x	x	x
CCOC(=O)c1cc(-c2cccs2)nc2c1c(C)nn2-c1ccccn1	n	n	n	n	n	n	x
O=c1cc(CSc2nc3cc(Cl)ccc3o2)nc2sccn12	n	n	n	n	n	80	n
COc1cc(C(=O)O/N=C2\C=CC(=O)C(C)=C2)cc(OC)c1OC	x	n	n	n	n	67.8	48.8	Diaph ctr 10uM=89.3;Diaphorase 30uM=89.9
Cc1nc(NC(=O)c2ccc(Cl)cc2)sc1Cc1ccc2c(c1)OCO2	n	n	n	n	n	59.6	n
O=c1[nH]c(O)c(C=Nc2ccc(Cl)cc2Cl)c(=O)[nH]1	x	n	n	n	n	n	x
CC(=NNC(=O)c1cccc(S(=O)(=O)Nc2cccc(Cl)c2)c1)c1cccs1	n	x	x	x	x	x	x
COc1cc(N)c2ncccc2c1Cl	n	n	n	n	n	60.1	72.8	Diaph ctr 10uM=n;Diaphorase 30uM=n
CN(C)c1ccc(NC(=O)c2cc3c(=O)n4ccccc4nc3n2C)cc1	n	n	n	n	n	62	n
CCc1ccccc1OCc1nc2ccc(S(=O)(=O)N3CCOCC3)cc2[nH]1	n	n	n	n	n	n	x
Cc1cccc(NC(=O)c2ccc(N3CCOCC3)c([N+](=O)[O-])c2)n1	n	n	n	n	n	69.6	n
O=C(O)c1ccccc1C(=O)c1ccc2c(c1)N(Cc1cccc(F)c1)C(=O)CO2	n	n	n	n	n	93	58	Diaph ctr 10uM=58;Diaphorase 30uM=52
CC(=O)c1cccc(NC(=O)c2ccc(N(C)S(=O)(=O)c3ccc(C)cc3)cc2)c1	n	n	n	n	n	63	n
COc1ccc2c(c1)sc1nc(-c3ccccc3)cn12	x	n	14.0	n	n	97.8	n
Cc1ccccc1C1c2[nH]c3ccccc3c2C[C@H]2C(=O)N(c3ccccc3C(=O)NCCN3CCOCC3)C(=O)N12 (stereo partly drawn)	n	n	n	n	n	n	x
CC1CCN(Cc2c(C(=O)NN=Cc3ccc(C(C)C)cc3)nnn2-c2nonc2N)CC1	n	x	x	x	x	x	x
Cc1nn(C)c(C(=O)N/N=C/c2cccc3ccccc23)c1Cl	x	n	n	n	n	76	n
Nc1c(C(=O)N2CCOCC2)sc2nc(N3CCOCC3)c3c(c12)CCCC3	n	n	n	n	n	65.5	n
SMILES	UCH37 DUB inh	Cardio protect	aDG glyco up	HKDC1 inhibitor	Beta2AR agonist	PfG6PD inh	PfG6PD confirm	others
Cn1nc(C(=O)Nc2cccnc2)c2ccccc2c1=O	n	n	n	n	n	n	x
COc1cccc(CNc2ccc3[nH]c(=O)[nH]c3c2)c1OCc1ccccc1Cl	n	n	n	n	n	65	50	Diaph ctr 10uM=n;Diaphorase 30uM=n
CC(=O)Nc1cc(C(C)(C)C)c(O)c(C(C)(C)C)c1	n	n	n	n	n	81.2	n
CCCN1CCN(CCCNC(=O)c2cc3c(=O)n(C)c4ccccc4c3n2C)CC1	n	n	n	n	n	n	x
O=C(Nc1ccc2oc(=O)ccc2c1)c1ccc(-c2ccc(Cl)cc2)o1	n	n	n	n	n	n	x
Cc1cc(C)nc(SCc2ccc(C(=O)NN=Cc3ccncc3)cc2)n1	n	x	x	x	x	x	x
Cc1nn(C)c(C(=O)NN=Cc2ccc(-c3ccccc3)cc2)c1Cl	n	x	x	x	x	x	x
NS(=O)(=O)c1ccc(NN=Cc2ccncc2)cc1	n	x	x	x	x	x	x
COc1ccc(C(C(=O)NC2CCCCC2)N(C(=O)Cc2c[nH]c3ccccc23)c2ccccc2C)cc1OC (stereo not drawn)	n	n	n	n	n	n	x
CC(N=Cc1ccccc1O)c1ccccc1 (stereo not drawn)	n	n	n	n	n	n	x
Cc1sc(NC(=O)Nc2ccccc2)c(C(N)=O)c1C	n	n	n	n	n	74	n
C/C(=N\Nc1cccc(Cl)c1)c1ccncc1	x	n	n	n	n	78.2	n
N#CC1=C(N)Oc2c(O)cc3ccccc3c2C1c1ccsc1 (stereo not drawn)	n	58	n	n	n	92	69	Diaph ctr 10uM=64;Diaphorase 30uM=n
Cc1cccc(NC(=O)c2nc[nH]c2C(=O)NCCN(CCNC(=O)c2[nH]cnc2C(=O)Nc2cccc(C)c2)CCNC(=O)c2[nH]cnc2C(=O)Nc2cccc(C)c2)c1	n	n	n	n	n	n	x
O=[N+]([O-])c1ccc(NC2CCN(Cc3ccccc3)CC2)c([N+](=O)[O-])c1	n	n	n	n	n	n	x
Cc1ccc(/C=N/NC(=O)CSc2nc3ccccc3n2C)s1	x	n	n	n	n	117	87	Diaph ctr 10uM=93;Diaphorase 30uM=79
CCOc1ccccc1CNc1ccc(O)cc1	n	n	n	n	n	73.9	63.4	Diaph ctr 10uM=n;Diaphorase 30uM=n
CCOc1ccccc1C(=S)NC1CCCCC1	n	n	n	n	n	n	x
CCCCn1c(SC(C)C(=O)c2ccc(OC)cc2)nc2cc(S(N)(=O)=O)ccc21 (stereo not drawn)	n	n	n	n	n	n	x

Screening data (PubChem BioAssay)
